Active and inactive are the calls of the source. The calls are words filed in the database; no cut-off is given here.

The first data set deals with J774.A1. Briefly: Antiinflammatory activity in LPS-induced mouse J774.a1 cells assessed as inhibition of IL-6 production at 10 uM pretreated for 2 hrs followed by LPS stimulation and measured after 30 mins by ELISA relative to control. The note with it: time 2.5 hrs. It is filed as functional. In a few lines: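 J774A.1 cells (DMEM, 10 % FBS, 37 °C) treated with 10 μM compound or 4-HC for 2 h, then LPS. After 30 min, IL-6 in medium measured by ELISA. Result is % inhibition, mean ± SEM of three independent experiments.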
In general terms: An ELISA detects its analyte on a solid surface through an enzyme-linked reagent.
For `CCN1CCN(CCCOc2cc(=O)oc3ccccc23)CC1`, the inhibition (as a rule, how much of the control response was suppressed) at 10 µM came out at 30.1%.
In the case of `O=c1cc(OCCCNCCc2cccs2)c2ccccc2o1`, the inhibition entry was “inactive”.
On to `O=c1cc(OCCCCN2CCOCC2)c2ccccc2o1`, for which the inhibition result was “inactive”.
In the case of `O=c1cc(OCCCN2CCCC2)c2ccccc2o1`, the inhibition at 10 µM was 39%.
For the molecule `CC1CCCN(CCCOc2cc(=O)oc3ccccc23)C1` (centres undefined), the inhibition result was “inactive”.
In the case of `CC(=O)N1CCN(CCCOc2cc(=O)oc3ccccc23)CC1`, the inhibition at 10 µM worked out at 42.3%.
The same measure, in the same setting: then `Cc1cc(C)cc(COc2cc(=O)oc3ccccc23)c1`, with 17.5%; and `O=c1cc(OCCNCCc2cccs2)c2ccccc2o1`, with 34.7%.
On to `O=c1cc(OCCCNCCCN2CCOCC2)c2ccccc2o1`, for which the inhibition result was “inactive”.
Same read-out and setting: then `CN(C)CCCOc1cc(=O)oc2ccccc12`, with “inactive”.
Regarding `O=c1cc(OCCOCCN2CCNCC2)c2ccccc2o1`, the inhibition at 10 µM came out at 50.1%.
Still for that read-out and setting: as for `CCN1CCN(CCOc2cc(=O)oc3ccccc23)CC1`, the figure is 18.1%.
`O=c1cc(O)c2ccccc2o1` [4-HYDROXYCOUMARINS]: the inhibition at 10 µM is 17.3%.
The same measure, in the same setting: as for `O=c1cc(OCCNCCCN2CCOCC2)c2ccccc2o1`, the figure is 21.8%.
With `COCCN1CCN(CCOc2cc(=O)oc3ccccc23)CC1`, the inhibition result is “inactive”.
On the same count and under the same terms, then `O=c1cc(OCC2CO2)c2ccccc2o1` (centres undefined), with “inactive”.
With `CC1CCCN(CCOc2cc(=O)oc3ccccc23)C1` (centres undefined), the inhibition at 10 µM came out at 48.8%.
Regarding `O=c1cc(OCc2cccc(F)c2)c2ccccc2o1`, the inhibition at 10 µM was 4.36%.
Consider `O=c1cc(OCCCNCCCN2CCCC2)c2ccccc2o1`, for which the inhibition at 10 µM was found to be 54.4%.
Still for that read-out and setting: as for `O=c1cc(OCCN2CCOCC2)c2ccccc2o1`, the figure is 17.5%.
For the molecule `O=c1cc(OCCN2CCN(C3CC3)CC2)c2ccccc2o1`, the inhibition result was “inactive”.
Still for that read-out and setting: then `COCCN1CCN(CCCOc2cc(=O)oc3ccccc23)CC1`, with “inactive”.
Take `COc1cccc(COc2cc(=O)oc3ccccc23)c1`: the inhibition at 10 µM was 50.4%.
Still for that read-out and setting: as for `O=c1cc(OCCN2CCN(CCO)CC2)c2ccccc2o1`, the figure is 48.8%; as for `O=c1cc(OCCCN2CCN(CCO)CC2)c2ccccc2o1`, 51.3%.

The test system of the next data set is Mus musculus. Briefly: Protection against LPS-induced C57BL/6 mouse model of acute lung injury assessed as reduction in IL-6 level in serum at 20 mg/kg, po administered 3 times for every 12 hrs followed by LPS stimulation at 5 mg/kg and measured after 6 hrs by ELISA. The format is functional, organism-based. The note with it: time 30.0 hrs. A digest of the protocol:
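C57BL/6 mice, 6 per group. Gavaged at 20 mg/kg three times at 12 h intervals; controls received saline, and dexamethasone 20 mg/kg served as reference. After the last dose, LPS 5 mg/kg given intratracheally. At 6 h, blood collected for serum IL-6 by ELISA. Left lung lavaged with 3 × 200 μL saline, and BALF assayed for IL-6, total protein and neutrophil count. Mean ± SEM, n = 6.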
For the molecule `C[C@@H]1C[C@H]2[C@@H]3CCC4=CC(=O)C=C[C@]4(C)[C@@]3(F)[C@@H](O)C[C@]2(C)[C@@]1(O)C(=O)CO`, the outcome was Active.

A further data set deals with J774.A1. Briefly: Cytotoxicity against mouse J774.A1 cells assessed as reduction in cell viability at 10 uM measured after 24 hrs by MTT assay. The note with it: j774.a1, 24 h. The format is toxicity, cell-based. A digest of the protocol: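 J774A.1 cells seeded and incubated 24 h, then exposed to 10 μM compound for 24 h. MTT (5.0 mg/mL) added as 10 % for 4 h, formazan dissolved in DMSO with 30 min shaking, absorbance read at 490 nm. Expressed as % of control.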
For the molecule `CC(=O)N1CCN(CCCOc2cc(=O)oc3ccccc23)CC1`, the Activity entry is recorded as “Non-Toxic”.
The same measure, in the same setting: then `O=c1cc(OCCOCCN2CCNCC2)c2ccccc2o1`, with “Non-Toxic”.
The same measure, in the same setting: then `O=c1cc(OCCCN2CCN(CCO)CC2)c2ccccc2o1`, with “Non-Toxic”.
